≈ marks a conversion by molar mass, not a printed value. Calls of active or inactive are those of the source. The rule behind the calls is not given here.
Tests used:
Staphylococcus aureus [1] = assay: Antibacterial activity against Staphylococcus aureus at 25 ug/ml incubated for 24 hrs by agar well diffusion method; format: functional; conditions: read-out: DIZ
Outline: (§1)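 Bacteria grown in nutrient broth at 37 °C for 24 h, then subcultured at room temperature. Compounds dissolved in DMSO at 5 mg mL⁻¹ and 5–20 µL added to 6 mm wells, giving 25, 50, 75, 100 µg per well. Gentamicin was the positive control and DMSO the negative control. Plates held at 37 °C for 24 h, then inhibition zone diameter (mm) measured. Values are means of three determinations.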

Staphylococcus aureus [2] = assay: Antibacterial activity against Staphylococcus aureus at 50 ug/ml incubated for 24 hrs by agar well diffusion method; format: functional; conditions: read-out: DIZ; outline: as §1
Staphylococcus aureus [3] = assay: Antibacterial activity against Staphylococcus aureus at 75 ug/ml incubated for 24 hrs by agar well diffusion method; format: functional; conditions: read-out: DIZ; outline: as §1
Staphylococcus aureus [4] = assay: Antibacterial activity against Staphylococcus aureus at 100 ug/ml incubated for 24 hrs by agar well diffusion method; format: functional; conditions: read-out: DIZ; outline: as §1
Bacillus subtilis [5] = assay: Antibacterial activity against Bacillus subtilis at 25 ug/ml incubated for 24 hrs by agar well diffusion method; format: functional; conditions: read-out: DIZ; outline: as §1
Bacillus subtilis [6] = assay: Antibacterial activity against Bacillus subtilis at 50 ug/ml incubated for 24 hrs by agar well diffusion method; format: functional; conditions: read-out: DIZ; outline: as §1
Bacillus subtilis [7] = assay: Antibacterial activity against Bacillus subtilis at 75 ug/ml incubated for 24 hrs by agar well diffusion method; format: functional; conditions: read-out: DIZ; outline: as §1
Bacillus subtilis [8] = assay: Antibacterial activity against Bacillus subtilis at 100 ug/ml incubated for 24 hrs by agar well diffusion method; format: functional; conditions: read-out: DIZ; outline: as §1
Escherichia coli [9] = assay: Antibacterial activity against Escherichia coli at 25 ug/ml incubated for 24 hrs by agar well diffusion method; format: functional; conditions: read-out: DIZ; outline: as §1
Escherichia coli [10] = assay: Antibacterial activity against Escherichia coli at 50 ug/ml incubated for 24 hrs by agar well diffusion method; format: functional; conditions: read-out: DIZ; outline: as §1
Escherichia coli [11] = assay: Antibacterial activity against Escherichia coli at 75 ug/ml incubated for 24 hrs by agar well diffusion method; format: functional; conditions: read-out: DIZ; outline: as §1
Escherichia coli [12] = assay: Antibacterial activity against Escherichia coli at 100 ug/ml incubated for 24 hrs by agar well diffusion method; format: functional; conditions: read-out: DIZ; outline: as §1
Klebsiella pneumoniae [13] = assay: Antibacterial activity against Klebsiella pneumoniae at 25 ug/ml incubated for 24 hrs by agar well diffusion method; format: functional; conditions: read-out: DIZ; outline: as §1
Klebsiella pneumoniae [14] = assay: Antibacterial activity against Klebsiella pneumoniae at 50 ug/ml incubated for 24 hrs by agar well diffusion method; format: functional; conditions: read-out: DIZ; outline: as §1
Klebsiella pneumoniae [15] = assay: Antibacterial activity against Klebsiella pneumoniae at 75 ug/ml incubated for 24 hrs by agar well diffusion method; format: functional; conditions: read-out: DIZ; outline: as §1
Klebsiella pneumoniae [16] = assay: Antibacterial activity against Klebsiella pneumoniae at 100 ug/ml incubated for 24 hrs by agar well diffusion method; format: functional; conditions: read-out: DIZ; outline: as §1
Aspergillus niger [17] = assay: Antifungal activity against Aspergillus niger at 25 ug/ml incubated for 48 hrs by agar well diffusion method; format: functional; conditions: read-out: DIZ
Outline: (§2)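 Compounds dissolved in DMSO at 5 mg mL⁻¹ and 5–20 µL added to 6 mm wells, giving 25, 50, 75, 100 µg per well. Bavistin was the positive control and DMSO the negative control. Plates incubated at 28 °C for 48 h, then inhibition zone diameter (mm) measured. Values are means of three determinations.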

Aspergillus niger [18] = assay: Antifungal activity against Aspergillus niger at 50 ug/ml incubated for 48 hrs by agar well diffusion method; format: functional; conditions: read-out: DIZ; outline: as §2
Aspergillus niger [19] = assay: Antifungal activity against Aspergillus niger at 75 ug/ml incubated for 48 hrs by agar well diffusion method; format: functional; conditions: read-out: DIZ; outline: as §2
Aspergillus niger [20] = assay: Antifungal activity against Aspergillus niger at 100 ug/ml incubated for 48 hrs by agar well diffusion method; format: functional; conditions: read-out: DIZ; outline: as §2
Candida albicans [21] = assay: Antifungal activity against Candida albicans at 25 ug/ml incubated for 48 hrs by agar well diffusion method; format: functional; conditions: read-out: DIZ; outline: as §2
Candida albicans [22] = assay: Antifungal activity against Candida albicans at 50 ug/ml incubated for 48 hrs by agar well diffusion method; format: functional; conditions: read-out: DIZ; outline: as §2
Candida albicans [23] = assay: Antifungal activity against Candida albicans at 75 ug/ml incubated for 48 hrs by agar well diffusion method; format: functional; conditions: read-out: DIZ; outline: as §2
Candida albicans [24] = assay: Antifungal activity against Candida albicans at 100 ug/ml incubated for 48 hrs by agar well diffusion method; format: functional; conditions: read-out: DIZ; outline: as §2
Fusarium oxysporum [25] = assay: Antifungal activity against Fusarium oxysporum at 25 ug/ml incubated for 48 hrs by agar well diffusion method; format: functional; conditions: for zone of inhibition at 25 µg/mL: read-out: DIZ; outline: as §2
Fusarium oxysporum [26] = assay: Antifungal activity against Fusarium oxysporum at 50 ug/ml incubated for 48 hrs by agar well diffusion method; format: functional; conditions: for zone of inhibition at 50 µg/mL: read-out: DIZ; outline: as §2
Fusarium oxysporum [27] = assay: Antifungal activity against Fusarium oxysporum at 75 ug/ml incubated for 48 hrs by agar well diffusion method; format: functional; conditions: for zone of inhibition at 75 µg/mL: read-out: DIZ; outline: as §2
Fusarium oxysporum [28] = assay: Antifungal activity against Fusarium oxysporum at 100 ug/ml incubated for 48 hrs by agar well diffusion method; format: functional; conditions: for zone of inhibition at 100 µg/mL: read-out: DIZ; outline: as §2
Erythrocyte = assay: Anti-inflammatory activity in human RBC assessed as inhibition of hypotonic solution-induced hemolysis after 10 mins by spectrophotometric method; format: functional, cell-based
Outline: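 Human blood (heparinized) washed with 0.9% saline, packed cells made into a 40% v/v stock in isotonic phosphate buffer (154 mM NaCl, 10 mM sodium phosphate, pH 7.4). Stock RBC mixed with hypotonic buffer (50 mM NaCl, 10 mM phosphate, pH 7.4) plus sample at 20–100 µg mL⁻¹.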

SMILES	zone of inhibition at 25 µg/mL (Staphylococcus aureus [1]) [mm]	zone of inhibition at 50 µg/mL (Staphylococcus aureus [2]) [mm]	zone of inhibition at 75 µg/mL (Staphylococcus aureus [3]) [mm]	zone of inhibition at 100 µg/mL (Staphylococcus aureus [4]) [mm]	zone of inhibition at 25 µg/mL (Bacillus subtilis [5]) [mm]	zone of inhibition at 50 µg/mL (Bacillus subtilis [6]) [mm]	zone of inhibition at 75 µg/mL (Bacillus subtilis [7]) [mm]	zone of inhibition at 100 µg/mL (Bacillus subtilis [8]) [mm]	zone of inhibition at 25 µg/mL (Escherichia coli [9]) [mm]	zone of inhibition at 50 µg/mL (Escherichia coli [10]) [mm]	zone of inhibition at 75 µg/mL (Escherichia coli [11]) [mm]	zone of inhibition at 100 µg/mL (Escherichia coli [12]) [mm]	zone of inhibition at 25 µg/mL (Klebsiella pneumoniae [13]) [mm]	zone of inhibition at 50 µg/mL (Klebsiella pneumoniae [14]) [mm]	zone of inhibition at 75 µg/mL (Klebsiella pneumoniae [15]) [mm]	zone of inhibition at 100 µg/mL (Klebsiella pneumoniae [16]) [mm]	zone of inhibition at 25 µg/mL (Aspergillus niger [17]) [mm]	zone of inhibition at 50 µg/mL (Aspergillus niger [18]) [mm]	zone of inhibition at 75 µg/mL (Aspergillus niger [19]) [mm]	zone of inhibition at 100 µg/mL (Aspergillus niger [20]) [mm]	further results
CC(C)[C@H](NC(=O)OC(C)(C)C)C(=O)Oc1ccc2c(=O)c3ccccc3oc2c1	10	13	17	22	7	13	19	22	8	13	18	20	5	11	19	24	7	13	16	20	zone of inhibition at 25 µg/mL (Candida albicans [21]): 10 mm; zone of inhibition at 50 µg/mL (Candida albicans [22]): 13 mm; zone of inhibition at 75 µg/mL (Candida albicans [23]): 15 mm; zone of inhibition at 100 µg/mL (Candida albicans [24]): 21 mm; zone of inhibition at 25 µg/mL (Fusarium oxysporum [25]): 9 mm; zone of inhibition at 50 µg/mL (Fusarium oxysporum [26]): 14 mm; zone of inhibition at 75 µg/mL (Fusarium oxysporum [27]): 20 mm; zone of inhibition at 100 µg/mL (Fusarium oxysporum [28]): 23 mm; IC50 (Erythrocyte): 76 µg/mL (≈ 185 µM)
Cl.NCC(=O)Oc1ccc2c(=O)c3ccccc3oc2c1	10	15	19	23	10	15	21	26	12	17	21	24	17	22	27	30	7	10	14	17	zone of inhibition at 25 µg/mL (Candida albicans [21]): 9 mm; zone of inhibition at 50 µg/mL (Candida albicans [22]): 11 mm; zone of inhibition at 75 µg/mL (Candida albicans [23]): 16 mm; zone of inhibition at 100 µg/mL (Candida albicans [24]): 20 mm; zone of inhibition at 25 µg/mL (Fusarium oxysporum [25]): 7 mm; zone of inhibition at 50 µg/mL (Fusarium oxysporum [26]): 10 mm; zone of inhibition at 75 µg/mL (Fusarium oxysporum [27]): 14 mm; zone of inhibition at 100 µg/mL (Fusarium oxysporum [28]): 17 mm; IC50 (Erythrocyte): 70 µg/mL
CC(C)C[C@H](N)C(=O)Oc1ccc2c(=O)c3ccccc3oc2c1.Cl	9	12	15	21	13	19	24	29	8	14	20	24	10	16	22	26	10	14	19	22	zone of inhibition at 25 µg/mL (Candida albicans [21]): 10 mm; zone of inhibition at 50 µg/mL (Candida albicans [22]): 15 mm; zone of inhibition at 75 µg/mL (Candida albicans [23]): 19 mm; zone of inhibition at 100 µg/mL (Candida albicans [24]): 21 mm; zone of inhibition at 25 µg/mL (Fusarium oxysporum [25]): 9 mm; zone of inhibition at 50 µg/mL (Fusarium oxysporum [26]): 13 mm; zone of inhibition at 75 µg/mL (Fusarium oxysporum [27]): 17 mm; zone of inhibition at 100 µg/mL (Fusarium oxysporum [28]): 19 mm; IC50 (Erythrocyte): 70 µg/mL
Cl.N[C@@H](CS)C(=O)Oc1ccc2c(=O)c3ccccc3oc2c1	20	29	35	39	19	26	31	34	19	28	34	39	15	23	30	37	19	27	32	37	zone of inhibition at 25 µg/mL (Candida albicans [21]): 17 mm; zone of inhibition at 50 µg/mL (Candida albicans [22]): 26 mm; zone of inhibition at 75 µg/mL (Candida albicans [23]): 35 mm; zone of inhibition at 100 µg/mL (Candida albicans [24]): 40 mm; zone of inhibition at 25 µg/mL (Fusarium oxysporum [25]): 20 mm; zone of inhibition at 50 µg/mL (Fusarium oxysporum [26]): 28 mm; zone of inhibition at 75 µg/mL (Fusarium oxysporum [27]): 33 mm; zone of inhibition at 100 µg/mL (Fusarium oxysporum [28]): 39 mm; IC50 (Erythrocyte): 30 µg/mL
CC(C)C[C@H](NC(=O)OC(C)(C)C)C(=O)Oc1ccc2c(=O)c3ccccc3oc2c1	7	13	17	22	11	16	20	24	4	10	17	21	8	11	14	20	10	15	18	22	zone of inhibition at 25 µg/mL (Candida albicans [21]): 8 mm; zone of inhibition at 50 µg/mL (Candida albicans [22]): 11 mm; zone of inhibition at 75 µg/mL (Candida albicans [23]): 16 mm; zone of inhibition at 100 µg/mL (Candida albicans [24]): 20 mm; zone of inhibition at 25 µg/mL (Fusarium oxysporum [25]): 10 mm; zone of inhibition at 50 µg/mL (Fusarium oxysporum [26]): 12 mm; zone of inhibition at 75 µg/mL (Fusarium oxysporum [27]): 15 mm; zone of inhibition at 100 µg/mL (Fusarium oxysporum [28]): 19 mm; IC50 (Erythrocyte): 64 µg/mL (≈ 150 µM)
CC[C@H](C)[C@H](NC(=O)OC(C)(C)C)C(=O)Oc1ccc2c(=O)c3ccccc3oc2c1	4	10	15	19	7	11	14	19	8	12	19	22	7	14	20	25	8	12	16	20	zone of inhibition at 25 µg/mL (Candida albicans [21]): 9 mm; zone of inhibition at 50 µg/mL (Candida albicans [22]): 13 mm; zone of inhibition at 75 µg/mL (Candida albicans [23]): 17 mm; zone of inhibition at 100 µg/mL (Candida albicans [24]): 22 mm; diameter of the inhibition zone (DIZ) (Fusarium oxysporum [25]): inactive; diameter of the inhibition zone (DIZ) (Fusarium oxysporum [26]): inactive; diameter of the inhibition zone (DIZ) (Fusarium oxysporum [27]): inactive; diameter of the inhibition zone (DIZ) (Fusarium oxysporum [28]): inactive; IC50 (Erythrocyte): 60 µg/mL (≈ 141 µM)
